Measured values as given in ChEMBL document CHEMBL1149771, “Antimicrobial studies of 2,4-dichloro-5-fluorophenyl containing oxadiazoles” (2008).
≈ marks a conversion by molar mass, not a printed value.

Tests used:
Format in all cases: functional
Staphylococcus aureus [1] = assay: Antibacterial activity against Staphylococcus aureus ATCC 25923 at 37 degC after 24 hrs by broth dilution method; settings: ATCC 25923, 24 h
Method in brief: (§1)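 Broth dilution MIC. Nutrient broth held two-fold serial dilutions of compound and was inoculated with about 5 × 10⁵ c.f.u. of actively dividing bacteria. Cultures ran 24 h at 37 °C, with growth checked visually and spectrophotometrically. MIC was the lowest concentration arresting growth. Ciprofloxacin was the standard.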

Pseudomonas aeruginosa [2] = assay: Antibacterial activity against Pseudomonas aeruginosa ATCC 27853 at 37 degC after 24 hrs by disc diffusion method
Method in brief: (§2)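 Disc diffusion on nutrient agar. Plates were spread with 1–2 × […] c.f.u./ml inoculum (0.5 McFarland). Sterile 6.25 mm filter-paper discs were soaked in a known concentration of compound and placed on the agar. Plates were inverted and incubated 24 h at 37 °C. Inhibition zones (mm) were read against solvent and growth controls, with ciprofloxacin as reference.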

Candida albicans [3] = assay: Antifungal activity against Candida albicans at 35 degC after 48 hrs
Method in brief: (§3)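 Fungicidal endpoint (MFC). 0.1 ml from each broth-dilution tube was spread on agar plates and c.f.u. counted after 48 h at 35 °C. MFC was the lowest concentration killing 99.9% of the inoculum.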

Candida albicans [4] = assay: Antifungal activity against Candida albicans at 35 degC after 48 hrs by broth dilution method
Method in brief: (§4)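 Fungal MIC by broth dilution. Two-fold serial dilutions of compound in nutrient broth were inoculated with about 1.6 × 10⁴–6 × 10⁴ c.f.u./ml. Incubation was 48 h at 35 °C. MIC was the lowest concentration arresting fungal growth.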

[5] = tested on: Trichophyton mentagrophytes; assay: Antifungal activity against Trichophyton mentagrophytes at 37 degC after 3 to 4 days by agar dilution method; settings: in the assay text read “agar diffusion method” for “agar dilution method”
Method in brief: (§5)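 Agar well diffusion for fungi, compounds in DMSO. Sabouraud agar was adjusted to pH 5.7 and lawned with a saline spore suspension (a loopful in 3 ml). Plates were dried 1 h at 37 °C, then wells were punched. Incubation was 3–4 days at 37 °C, with controls in triplicate. Inhibition zones were measured against controls, with griseofulvin as standard.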

Staphylococcus aureus [6] = assay: Antibacterial activity against Staphylococcus aureus ATCC 25923 at 37 degC after 24 hrs by disc diffusion method; method in brief: as §2
Escherichia coli [7] = assay: Antibacterial activity against Escherichia coli ATCC 25922 at 37 degC after 24 hrs by disc diffusion method; method in brief: as §2
Klebsiella pneumoniae [8] = assay: Antibacterial activity against Klebsiella pneumoniae ATCC 25922 at 35 degC after 18 to 24 hrs; settings: recultured, in the assay text read “Klebsiella pneumoniae (recultured)” for “Klebsiella pneumoniae ATCC 25922”
Method in brief: (§6)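 Bactericidal endpoint (MBC) taken from the broth-dilution MIC tubes. 0.1 ml from each tube was spread on agar plates and c.f.u. counted after 18–24 h. MBC was the lowest concentration completely killing the bacteria.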

Talaromyces marneffei [9] = assay: Antifungal activity against Penicillium marneffei at 35 degC after 48 hrs; method in brief: as §3
Talaromyces marneffei [10] = assay: Antifungal activity against Penicillium marneffei at 37 degC after 3 to 4 days by agar […] method; method in brief: as §5
Klebsiella pneumoniae [11] = assay: Antibacterial activity against Klebsiella pneumoniae ATCC 25922 at 37 degC after 24 hrs by disc diffusion method; method in brief: as §2
Escherichia coli [12] = assay: Antibacterial activity against Escherichia coli ATCC 25922 at 35 degC after 18 to 24 hrs; method in brief: as §6
Klebsiella pneumoniae [13] = assay: Antibacterial activity against Klebsiella pneumoniae ATCC 25922 at 37 degC after 24 hrs by broth dilution method; settings: recultured, in the assay text read “Klebsiella pneumoniae (recultured)” for “Klebsiella pneumoniae ATCC 25922”; method in brief: as §1
[14] = tested on: Trichophyton mentagrophytes; assay: Antifungal activity against Trichophyton mentagrophytes at 35 degC after 48 hrs by broth dilution method; method in brief: as §4
Aspergillus fumigatus [15] = assay: Antifungal activity against Aspergillus fumigatus at 35 degC after 48 hrs; method in brief: as §3
Staphylococcus aureus [16] = assay: Antibacterial activity against Staphylococcus aureus ATCC 25923 at 35 degC after 18 to 24 hrs; method in brief: as §6
Aspergillus fumigatus [17] = assay: Antifungal activity against Aspergillus fumigatus at 37 degC after 3 to 4 days by agar […] method; method in brief: as §5
Aspergillus fumigatus [18] = assay: Antifungal activity against Aspergillus fumigatus at 35 degC after 48 hrs by broth dilution method; method in brief: as §4
Pseudomonas aeruginosa [19] = assay: Antibacterial activity against Pseudomonas aeruginosa ATCC 27853 at 35 degC after 18 to 24 hrs; method in brief: as §6
[20] = tested on: Trichophyton mentagrophytes; assay: Antifungal activity against Trichophyton mentagrophytes at 35 degC after 48 hrs; method in brief: as §3
Talaromyces marneffei [21] = assay: Antifungal activity against Penicillium marneffei at 35 degC after 48 hrs by broth dilution method; method in brief: as §4
Pseudomonas aeruginosa [22] = assay: Antibacterial activity against Pseudomonas aeruginosa ATCC 27853 at 37 degC after 24 hrs by broth dilution method; settings: ATCC 27853, 24 h; method in brief: as §1
Candida albicans [23] = assay: Antifungal activity against Candida albicans at 37 degC after 3 to 4 days by agar dilution method; method in brief: as §5
Escherichia coli [24] = assay: Antibacterial activity against Escherichia coli ATCC 25922 at 37 degC after 24 hrs by broth dilution method; settings: ATCC 25922, 24 h; method in brief: as §1

| SMILES | MIC (Staphylococcus aureus [1]) | MIC (Candida albicans [4]) | MIC (Klebsiella pneumoniae [13]) | MIC [14] | MIC (Aspergillus fumigatus [18]) | MIC (Talaromyces marneffei [21]) | inhibition zone (IZ) (Pseudomonas aeruginosa [2]) | MFC (Candida albicans [3]) | inhibition zone (IZ) [5] | inhibition zone (IZ) (Staphylococcus aureus [6]) | inhibition zone (IZ) (Escherichia coli [7]) | MBC (Klebsiella pneumoniae [8]) | MFC (Talaromyces marneffei [9]) | inhibition zone (IZ) (Talaromyces marneffei [10]) | MBC (Escherichia coli [12]) | MFC (Aspergillus fumigatus [15]) | MBC (Staphylococcus aureus [16]) | MBC (Pseudomonas aeruginosa [19]) | MFC [20] | inhibition zone (IZ) (Candida albicans [23]) | further results |
| --- | --- | --- | --- | --- | --- | --- | --- | --- | --- | --- | --- | --- | --- | --- | --- | --- | --- | --- | --- | --- | --- |
| Fc1cc(-c2cc(-c3nnc(COc4ccc(Cl)cc4Cl)o3)c3ccccc3n2)c(Cl)cc1Cl | 6.25 µg/mL (≈ 11.7 µM) | 6.25 µg/mL (≈ 11.7 µM) | 12.5 µg/mL (≈ 23.4 µM) | 6.25 µg/mL (≈ 11.7 µM) | 6.25 µg/mL (≈ 11.7 µM) | 6.25 µg/mL (≈ 11.7 µM) | 30 mm | 6.25 µg/mL (≈ 11.7 µM) | 21 mm | 20 mm | 26 mm | 12.5 µg/mL (≈ 23.4 µM) | 6.25 µg/mL (≈ 11.7 µM) | 19 mm | 12.5 µg/mL (≈ 23.4 µM) | 12.5 µg/mL (≈ 23.4 µM) | 6.25 µg/mL (≈ 11.7 µM) | 12.5 µg/mL (≈ 23.4 µM) | 25 µg/mL (≈ 46.7 µM) | 29 mm | inhibition zone (IZ) (Klebsiella pneumoniae [11]): 17 mm; inhibition zone (IZ) (Aspergillus fumigatus [17]): 27 mm; MIC (Pseudomonas aeruginosa [22]): 6.25 µg/mL (≈ 11.7 µM); MIC (Escherichia coli [24]): 6.25 µg/mL (≈ 11.7 µM) |
| O=C(O)c1cn(C2CC2)c2cc(N3CCNCC3)c(F)cc2c1=O [CIPROFLOXACIN] |  |  | 12.5 µg/mL (≈ 37.7 µM) |  |  |  | 32 mm |  |  | 22 mm | 27 mm | 12.5 µg/mL (≈ 37.7 µM) |  |  | 12.5 µg/mL (≈ 37.7 µM) |  | 12.5 µg/mL (≈ 37.7 µM) | 12.5 µg/mL (≈ 37.7 µM) |  |  | inhibition zone (IZ) (Klebsiella pneumoniae [11]): 19 mm |
| COC1=CC(=O)C[C@@H](C)[C@]12Oc1c(Cl)c(OC)cc(OC)c1C2=O [GRISEOFULVIN] |  | 6.25 µg/mL (≈ 17.7 µM) |  | 6.25 µg/mL (≈ 17.7 µM) | 6.25 µg/mL (≈ 17.7 µM) | 6.25 µg/mL (≈ 17.7 µM) |  | 12.5 µg/mL (≈ 35.4 µM) | 24 mm |  |  |  | 12.5 µg/mL (≈ 35.4 µM) | 20 mm |  | 12.5 µg/mL (≈ 35.4 µM) |  |  | 12.5 µg/mL (≈ 35.4 µM) | 30 mm | inhibition zone (IZ) (Aspergillus fumigatus [17]): 27 mm |

The next lines start with results.

| MIC (Staphylococcus aureus [1]) | MIC (Candida albicans [4]) | MIC (Klebsiella pneumoniae [13]) | MIC [14] | MIC (Aspergillus fumigatus [18]) | MIC (Talaromyces marneffei [21]) | SMILES | inhibition zone (IZ) (Pseudomonas aeruginosa [2]) | MFC (Candida albicans [3]) | inhibition zone (IZ) [5] | inhibition zone (IZ) (Staphylococcus aureus [6]) | inhibition zone (IZ) (Escherichia coli [7]) | MBC (Klebsiella pneumoniae [8]) | MFC (Talaromyces marneffei [9]) | inhibition zone (IZ) (Talaromyces marneffei [10]) | MBC (Escherichia coli [12]) | MFC (Aspergillus fumigatus [15]) | MBC (Staphylococcus aureus [16]) | MBC (Pseudomonas aeruginosa [19]) | MFC [20] | inhibition zone (IZ) (Candida albicans [23]) | further results |
| --- | --- | --- | --- | --- | --- | --- | --- | --- | --- | --- | --- | --- | --- | --- | --- | --- | --- | --- | --- | --- | --- |
| 12.5 µg/mL (≈ 26 µM) | 6.25 µg/mL (≈ 13 µM) | > 100 µg/mL | 6.25 µg/mL (≈ 13 µM) | > 100 µg/mL | > 100 µg/mL | Cc1ccccc1OCc1nnc(-c2cc(-c3cc(F)c(Cl)cc3Cl)nc3ccccc23)o1 |  | 25 µg/mL (≈ 52 µM) | 18 mm | 12 mm | 12 mm | > 100 µg/mL | > 100 µg/mL |  | 25 µg/mL (≈ 52 µM) | > 100 µg/mL | 25 µg/mL (≈ 52 µM) | > 100 µg/mL | 12.5 µg/mL (≈ 26 µM) | 25 mm | Activity (Pseudomonas aeruginosa [2]): >100 µg/mL; Activity (Talaromyces marneffei [10]): >100 µg/mL; Activity (Klebsiella pneumoniae [11]): >100 µg/mL; Activity (Aspergillus fumigatus [17]): >100 µg/mL; MIC (Pseudomonas aeruginosa [22]): > 100 µg/mL; MIC (Escherichia coli [24]): 12.5 µg/mL (≈ 26 µM) |
| > 100 µg/mL | 6.25 µg/mL (≈ 12.5 µM) | 25 µg/mL (≈ 49.9 µM) | > 100 µg/mL | > 100 µg/mL | 12.5 µg/mL (≈ 25 µM) | Fc1cc(-c2cc(-c3nnc(COc4ccccc4Cl)o3)c3ccccc3n2)c(Cl)cc1Cl | 22 mm | 12.5 µg/mL (≈ 25 µM) |  |  | 20 mm | 100 µg/mL (≈ 200 µM) | 25 µg/mL (≈ 49.9 µM) | 12 mm | 50 µg/mL (≈ 99.9 µM) | > 100 µg/mL | > 100 µg/mL | 50 µg/mL (≈ 99.9 µM) | > 100 µg/mL | 20 mm | Activity [5]: >100 µg/mL; Activity (Staphylococcus aureus [6]): >100 µg/mL; Activity (Klebsiella pneumoniae [11]): >100 µg/mL; Activity (Aspergillus fumigatus [17]): >100 µg/mL; MIC (Pseudomonas aeruginosa [22]): 25 µg/mL (≈ 49.9 µM); MIC (Escherichia coli [24]): 6.25 µg/mL (≈ 12.5 µM) |
